Screening data (PubChem BioAssay)
Shown are actives, neighbours in structure and some others; about 3.5% of the full set was active somewhere.
RGS4 pot: RGS4 potentiation or activation | HEK293 M3R/inducible RGS4, carbachol calcium flux Fluo4; hits give low values | B-score at 10 µM | actives 0.92% (n = 310,000) | AID 463111;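 active = B-score of the integrated calcium signal more than 4 SD below the library mean, with starting fluorescence not abnormally high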;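 note: negative B-score means reduced calcium response which marks RGS4 activation or potentiation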
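System – HEK293 FlpIn-TREx cells, stable M3R, doxycycline-inducible RGS4 · Reagent – ECmax carbachol challenge · Times – compound preincubation 20 min at room temperature before agonist · Technique – Fluo4 fluorescence kinetic imaging of calcium · Measure – B score of integrated Fluo4 ratio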
MrgX1 allo act: allosterically activates human MrgX1 receptor signaling; Q96LB2; MrgX1-HEK293, Fluo-4 calcium flux, FDSS; hits give high values; B-score at 10 µM; actives 0.63% (n = 310,000); AID 588675;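 active = plate-corrected calcium response at least 3 library SD above typical, normal starting fluorescence, not activating the receptor alone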;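 note: compound read alongside a low EC10 to EC30 dose of BAM8-22 agonist; peak minus trough fluorescence over baseline measured at the second addition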
Target sequence (Q96LB2 whole entry, looked up): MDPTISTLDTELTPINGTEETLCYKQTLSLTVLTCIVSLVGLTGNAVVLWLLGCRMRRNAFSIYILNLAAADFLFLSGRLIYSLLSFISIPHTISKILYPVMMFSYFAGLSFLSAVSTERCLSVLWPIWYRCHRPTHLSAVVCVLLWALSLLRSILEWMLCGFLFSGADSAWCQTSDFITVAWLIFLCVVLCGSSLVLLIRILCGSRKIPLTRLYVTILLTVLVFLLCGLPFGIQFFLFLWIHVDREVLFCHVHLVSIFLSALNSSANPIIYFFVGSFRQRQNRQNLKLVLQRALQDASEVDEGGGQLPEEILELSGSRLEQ
MrgX1 agonist: human MrgX1 receptor agonism, primary screen. AID 588627. MrgX1-HEK293 cells, Fluo-4 calcium fluorescence, agonist mode; hits give high values. B-score at 10 µM. Q96LB2. actives 0.44% (n = 310,000);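 active = calcium response B-score plate-corrected fluorescence ratio at least 3 library SD, with starting fluorescence B-score inside 5 SD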
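Material: MrgX1-expressing HEK293 cells / Dosing: compound as first of three additions / Incubation: overnight seeding, then 1 h dark dye loading / Signal: Fluo-4 NW calcium fluorescence / Evaluation: B-scored fluorescence response ratio / Benchmarks: positive and negative control wells on each plate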
RGS4 block: human RGS4 inhibition; P49798; HEK293 M3R/RGS4 inducible, Fluo-4 calcium flux; hits give high values; triggered by carbachol at its EC20; B-score at 10 µM; actives 0.45% (n = 310,000); AID 463165;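 active = B-score, a plate-corrected calcium signal, over three deviations above library mean, with baseline fluorescence within five deviations of library mean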;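 note: RGS4 expression induced by doxycycline in cells with stable M3 receptor; B-score is computed from the integrated fluorescence ratio over baseline after carbachol; higher B-score means a larger calcium signal and so more RGS4 inhibition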
Target sequence (P49798 whole entry, looked up): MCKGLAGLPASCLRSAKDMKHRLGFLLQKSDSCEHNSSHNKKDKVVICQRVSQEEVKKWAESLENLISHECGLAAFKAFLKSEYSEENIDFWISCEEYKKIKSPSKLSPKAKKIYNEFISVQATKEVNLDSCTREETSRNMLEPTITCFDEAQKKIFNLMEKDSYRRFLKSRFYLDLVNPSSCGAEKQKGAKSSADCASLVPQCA
MrgX1 antag: blocks BAM8-22 activation of human MrgX1 receptor; B-score at 10 µM; MRGX1-HEK293 calcium flux, Fluo-4, BAM8-22 antagonism; hits give low values; actives 1.3% (n = 310,000);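 active = calcium-response B-score plate-corrected more than 3 library SD below zero, starting fluorescence within 5 deviations, no agonist response on first addition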;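 note: peak minus trough fluorescence over baseline after final BAM8-22 challenge near maximal dose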
MrgX1 antag conf: human MrgX1 receptor antagonism, re-confirmation screen; actives 19% (n = 2,300); MrgX1-HEK293, BAM8-22 calcium flux, Fluo-4; hits give low values; remaining BAM8-22 calcium response % of control (hits give low values), % at 10 µM; AID 602420; shares compounds with MrgX1 antag;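 active = remaining agonist calcium response no higher than 100% minus 3 SD of agonist-only control wells, with starting fluorescence near control levels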;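 note: agonist BAM8-22 given at a near maximal EC90 to ECmax level; peak minus minimum fluorescence divided by baseline after agonist addition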
HEK293 Ca flux: activity in parental HEK293 cells lacking MrgX1; shares compounds with MrgX1 antag; Fluo-4 calcium fluorescence, FDSS; fluorescence ratio F(max-min)/F0 at 10 µM; actives 2% (n = 4,000); AID 624111;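 active = duplicate-averaged calcium fluorescence ratio at least three times the standard deviation of buffer wells, a nonspecific response in parental cells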
HEK293 Ca counter: MrgX1 allosteric activator counter-screen hit in parental HEK293 cells | parental HEK293 calcium flux, Fluo-4 fluorescence ratio; hits give high values | fluorescence ratio F(max-min)/F0 at 10 µM | shares compounds with MrgX1 antag | actives 0.4% (n = 4,000);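 active = calcium fluorescence ratio, averaged over duplicates, at least 3 SD of the buffer-well ratio, meaning a nonspecific response in receptor-free cells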;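 note: untransfected parental HEK293 lacking MrgX1 used as counterscreen for MrgX1 allosteric activators; fluorescence change taken during the second addition on a kinetic imager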
HEK293 Ca cntr2: MrgX1 activator counter-screen hit in parental HEK293 cells | actives 8.7% (n = 4,000) | fluorescence ratio F(max-min)/F0 at 10 µM | shares compounds with MrgX1 antag | Fluo-4 calcium fluorescence (FDSS); hits give high values | AID 624115;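 active = calcium fluorescence ratio at least three times the spread of buffer wells, meaning a non-specific response in parental cells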
A number is an active result; . = inactive; / = no result shown.

SMILES	RGS4 pot	MrgX1 allo act	MrgX1 agonist	RGS4 block	MrgX1 antag	MrgX1 antag conf	HEK293 Ca flux	HEK293 Ca counter	HEK293 Ca cntr2
COC(=O)c1cc(S(=O)(=O)NCCCN2CCCC2=O)cn1C	.	.	.	.	.	/	/	/	/
O=[N+]([O-])c1ccc(N2CCOCC2)cc1O	.	.	.	.	.	/	/	/	/
CNC(=O)c1ccccc1-c1ccccc1	.	.	.	.	-5.3	.	.	.	.
CSCCC(NC(=O)c1cccc(C)c1)C(=O)Nc1sccc1C(N)=O (stereo unspecified)	.	.	.	.	.	/	/	/	/
Cc1ccc2oc(-c3cccc(N)c3)nc2c1	.	.	.	.	-6.2	.	.	.	.
Cc1ccc(-n2nc3c(=O)n(CC(=O)NCCCc4ccccc4)nc(C)c3c2C)cc1	.	.	.	.	.	/	/	/	/
CCOC(=O)c1sc(NC(=O)c2cccs2)cc1C	.	.	.	.	.	/	/	/	/
Nc1nc(Cl)cc(NCCc2ccc(O)cc2)n1	.	.	.	.	-5.8	.	.	.	.
CCOc1ccc(C(NC(C)=O)c2ccc(OC)c(OC)c2)cc1 (stereo unspecified)	.	.	.	.	-4.9	.	.	.	.
O=C(C1CCCCC1)N1CCN(c2ccnc3cc(Cl)ccc23)CC1	.	.	.	.	-12	.	.	.	.
COc1ccc(NC(=O)CSc2nc3scc(C)c3c(=O)[nH]2)cc1	.	.	.	.	.	/	/	/	/
CCOC(=O)c1ccc(NC(=O)CCNS(=O)(=O)c2cccs2)cc1	.	.	.	.	-5.4	.	.	.	.
CCOC(=O)c1csc(NC(=O)CCSc2ccccc2)n1	.	.	.	.	-5.3	.	.	.	.
O=C1Nc2ccccc2C1=Nc1ccc(Cl)cc1	.	.	.	.	.	/	/	/	/
Cc1nn2c(-c3cccnc3)ccnc2c1-c1ccccc1	.	.	.	.	.	/	/	/	/
O=C(OC1CCCCC1=O)c1cccc(S(=O)(=O)N2CCCCC2)c1 (stereo unspecified)	.	.	.	.	.	/	/	/	/
COc1ccc(OC)c(C2C(C(=O)c3ccc(C)o3)=C(O)C(=O)N2c2cc(C)on2)c1 (stereo unspecified)	.	.	.	.	.	/	/	/	/
COc1ccc(Cc2nnc(NS(C)(=O)=O)s2)cc1	.	.	.	.	-6.4	.	.	.	.
COc1ccc2cc(C(=O)C3CCCN(C(=O)C4=NN(C)C(=O)CC4)C3)ccc2c1 (stereo unspecified)	.	.	.	.	.	/	/	/	/
Cc1ccc(CNc2oc(-c3cccs3)nc2C#N)cc1	.	.	.	.	-5.4	.	.	.	.
CCCCCCCCCCOC(=O)Cn1c(COc2ccccc2C)[n+](C)c2ccccc21	-7.4	.	.	.	-12	.	.	.	.
Cc1cc(-c2ccccc2N)n[nH]1	.	.	.	.	-6.4	.	.	.	.
CC(=O)c1cc2c(cc1NC(=O)CSc1nc3ccccc3[nH]1)OCO2	.	.	.	.	-6.6	75%	.	.	.
O=C(CCS(=O)(=O)c1ccccc1)Nc1cccc(-c2nc3ccccc3s2)c1	.	.	.	.	-6.2	84%	.	.	.
O=C(N/N=C/c1c[nH]c2ccccc12)c1ccc2c(c1)OCCO2	.	.	.	.	.	/	/	/	/
SMILES	RGS4 pot	MrgX1 allo act	MrgX1 agonist	RGS4 block	MrgX1 antag	MrgX1 antag conf	HEK293 Ca flux	HEK293 Ca counter	HEK293 Ca cntr2
COc1ccccc1CCC(=O)Oc1ccc(C#N)cc1OC	.	.	.	.	.	/	/	/	/
CC1(C)CC(=O)C(C=Nc2cccnc2)=C(O)C1	.	.	.	.	-4.62	.	.	.	.
O=C(O)c1cccc(S(=O)(=O)N2CCN(Cc3ccc4c(c3)OCO4)CC2)c1	.	.	.	.	.	/	/	/	/
CNCCCOc1ccc2c(c1)CCC2	.	.	.	.	-5	.	.	.	.
COCC(C)NC(=O)CSc1nc(-c2ccccc2)c(-c2ccccc2)o1 (stereo unspecified)	.	.	.	.	.	/	/	/	/
Cc1ccc(-c2nn(-c3ccccc3)cc2/C=C2\SC(=S)N(CC(=O)O)C2=O)cc1	.	.	.	.	.	/	/	/	/
CC(NC(=O)C1CCCN1S(=O)(=O)c1cccc2cccnc12)c1ccccc1 (stereo unspecified)	.	.	.	.	.	/	/	/	/
CC(C)(Oc1ccc(Cl)cc1)C(=O)OCC(=O)N1CCCC1	.	.	.	.	-13	.	.	.	.
O=C(N/N=C\c1cc(Br)c(Br)o1)c1cncc(Br)c1	.	.	.	.	.	/	/	/	/
O=C(Cn1cnc2c(nnn2Cc2ccc(F)cc2)c1=O)NCc1ccc(F)cc1	.	.	.	.	.	/	/	/	/
COc1ccc(NC(=O)CSc2nc(=O)n(CCN(C)C)c3c2CCCC3)cc1OC	.	.	.	.	-5.6	.	.	.	.
CCCCn1c(N)c(N(CCOC)C(=O)c2cc(-c3ccccc3Cl)nc3ccccc23)c(=O)[nH]c1=O	.	.	.	.	.	/	/	/	/
O=C(Nc1ccc(Br)cc1)Nc1ccccc1F	.	.	.	.	.	/	/	/	/
CCC(C)NC(=O)CCc1c(C)nc2c(c(C)nn2-c2ccccc2)c1C (stereo unspecified)	.	.	.	.	.	/	/	/	/
COc1ccc(/C=C2\C(=O)N(c3c(Cl)cc(Cl)cc3Cl)N=C2NC(=O)c2cccc([N+](=O)[O-])c2)cc1	/	.	.	/	.	/	/	/	/
CCCCn1c(N)c(N(CCOC)C(=O)C2CCN(C(=O)c3ccc(F)cc3)CC2)c(=O)[nH]c1=O	.	.	.	.	.	/	/	/	/
Cc1ccccc1NC(=O)CCN1CCCCCC1	.	.	.	.	-6.1	.	.	.	.
CCOC(=O)c1sc(NC(=O)Nc2cccc(Cl)c2)cc1C	.	.	.	.	-6.1	57%	.	.	.
COc1ccc(Nc2nc(N)nc(CSc3nnc(N)s3)n2)cc1	.	.	.	.	.	/	/	/	/
COc1ccc(N2CC(O)=C(c3nc(-c4ccc(F)cc4)cs3)C2=N)cc1OC	.	.	.	.	-6.8	.	.	.	.
O=C(c1ccccc1-c1ccccc1)N1CCCC1	.	.	.	.	.	/	/	/	/
CCN(C(=O)CSc1nc2ccccc2o1)C1CCS(=O)(=O)C1 (stereo unspecified)	.	.	.	.	-4.7	.	.	.	.
CC(C)[C@@H](C(=O)OCC(=O)Nc1ccc2c(c1)OCO2)N1C(=O)c2ccccc2C1=O	.	.	.	.	-5.3	.	.	.	.
